In ChEMBL document CHEMBL4513216, “Probing the Open Global Health Chemical Diversity Library for Multistage-Active Starting Points for Next-Generation Antimalarials” (ACS Infect Dis, 2020):

Experiment: Toxicity liver stage against HepG2, at 10uM
Assay type: cell-based
Set-up: test concentration 10 uM, cell line HepG2-A16-CD81EGFP
Conditions: human, HepG2-A16-CD81EGFP cells; read-out: INHIBITION
How it was run: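 Uninfected HepG2-A16-CD81EGFP cells, 3 × 10^3 per well, 1536-well, plated on prespotted compound at 10 μM final, parasite-free screening media added to match infected plates; puromycin 10 μM positive, DMSO 0.5% negative; run in parallel with 48 h PbLuc assay at 37 °C, 5% CO2; viability by CellTiter-Glo luminescence, normalized to controls.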

SMILES | cytotoxicity at 10 µM
O=C(C1CCOC1)N1CCC2(CC1)Cc1ccccc1CNC2=O (stereo unspecified) | -113%
O=C(c1ccco1)N1C[C@H]2CN(Cc3cccc(F)c3)C(=O)[C@H]2C1 | -78.2%
CCc1csc(CNC2CCN(c3ccc(C)cc3)CC2)n1 | -10.8%
CC(C)CCN1CC2(CCN(C(=O)C3(C)CCCCO3)CC2)OC1=O (stereo unspecified) | -14.4%
O=C(c1ccc2c(c1)OCO2)N1CCCC(Nc2ccc(F)cc2)C1 (stereo unspecified) | -5.05%
CC(C)CC(=O)N1CCc2ccc(S(=O)(=O)N3CCN(C)CC3)cc2C1 | -15.3%
CCNc1ncc(C(=O)NC2CCOCC2)cn1 | 4.37%
CCCS(=O)(=O)NCc1cccnc1Oc1ccc(C)nc1 | -1.15%
O=C(NCCn1cc(Cl)cn1)C1CCN(C(=O)C2CC2)CC1 | -50.5%
NC1CCN(S(=O)(=O)c2ccc(C(=O)N3CCSCC3)cc2)C1 (stereo unspecified) | 7.1%
CN(CC1COc2ccccc2O1)C(=O)c1ccc(-c2cn[nH]c2)nc1 (stereo unspecified) | 5.37%
Cn1nnnc1SCCNC(=O)c1c[nH]nc1C1CCCCC1 | -0.863%
CN(CC1(CO)CCCC1)[C@@H]1c2ccccc2C2(CCNCC2)[C@H]1O | 1.44%
N[C@H]1CN(S(=O)(=O)c2cccnc2)C[C@@H]1C1CC1 | 7.28%
COCCc1noc(CN(C)C(=O)C(C)N2CCc3ccccc3C2)n1 (stereo unspecified) | -0.262%
Cc1cc(C)cc(N2CCN(Cc3cccc(CCN)c3)CC2=O)c1 | 3.32%
Cc1cnc(NCc2ccncc2)nc1-c1cnn(C)c1 | 15.4%
Cc1cnccc1-n1nc(C(C)C)nc1CCN(C)S(C)(=O)=O | -4.05%
CCn1c(N)nc2cc(C(=O)NCc3ccccc3Cl)cnc21 | -14.1%

SMILES | cytotoxicity at 10 µM
Fc1ccccc1C1NCCc2cc3c(cc21)OCCO3 (stereo unspecified) | -10.2%
Cc1cnn(CC2CCCN2Cc2nnc(C3CC3)o2)c1 (stereo unspecified) | -21.7%
COc1c(CNCc2cccc(Cn3cccn3)c2)c(C)nn1C | 1.33%
CC(C(=O)NCc1ccc(N2CCN(C)CC2)nc1)n1cccn1 (stereo unspecified) | -9.51%
CCOc1ccc(C#N)cc1NCC(=O)NC(=O)NC | -8.35%
O=C(c1ccc(-n2ccnc2)cc1)N1CCCC(n2ccnc2)C1 (stereo unspecified) | -21.1%
CCN(CC1CCCO1)C(=O)Nc1cc(C(N)=O)ccc1OC (stereo unspecified) | -7.33%
Cc1cc(CN2CCOC(CNc3cccnn3)C2)on1 (stereo unspecified) | -13.8%
Cc1csc(N2CCN(C(=O)c3ccc(C)s3)CC2)n1 | -24.3%
Cc1cc(C)n(CC2CCCN2C(=O)Cc2c(C)nc(C)[nH]c2=O)n1 (stereo unspecified) | -12.8%
CCc1nc(C)c(C(=O)NCCNc2ncccc2C#N)s1 | -8.54%
NC(=O)c1cc(C2CCCN(C(=O)CCc3cscn3)C2)n[nH]1 (stereo unspecified) | -7.59%
c1ccc(-n2ncc(CNC3CCc4ncnn4C3)n2)cc1 (stereo unspecified) | -3.38%
Cc1ccccc1OCCC(=O)N1CCCC(n2cncn2)C1 (stereo unspecified) | -17.6%
CCn1ccnc1CNCC1CCN(CC(O)c2ccccc2)CC1 (stereo unspecified) | -12.8%
Cc1cnc(CN2CCOC(CNc3cccnn3)C2)cn1 (stereo unspecified) | -5.15%
CCc1nc(C2CCCN2C(=O)c2ccc3c(c2)nnn3CC)no1 (stereo unspecified) | 4.5%
O=C(NCc1nnc2n1CCCC2)N1CCc2ccccc2C1 | 4.79%
CCN1CCN(C2CCN(Cc3nnc(C(C)(C)C)o3)CC2)C1=O | 3.8%

SMILES | cytotoxicity at 10 µM
CC(OCC(F)(F)F)C(=O)NCc1ccc(-n2cncn2)nc1 (stereo unspecified) | -2.55%
Cc1cc(C(=O)N2CCN(C)CC2)nn1CC(=O)NCc1ccccn1 | -3.58%
O=C1CCC2(CCC(NCc3ccoc3)CC2)N1 (stereo unspecified) | 1.14%
OC(CNCc1ccccc1C(F)(F)F)c1ccccc1 (stereo unspecified) | -4.63%
CN1CCCN(C(=O)c2nc3c(o2)CN(C(=O)c2cccnc2)C3)CC1 | 2.75%
COc1ccc(CN2C[C@@H]3CCCO[C@@H]3[C@H](NS(C)(=O)=O)C2)cc1 | -2.83%
c1cc(CN2CC[C@H]3CO[C@H](CN4CCOCC4)[C@H]3C2)cs1 | 4.91%
Fc1cccc(-c2nnn3c2COC(CNCc2cccs2)C3)c1 (stereo unspecified) | 1.07%
COc1ccc(CCNCc2c(C)nn(C)c2N(C)C)cc1OC | -11.3%
COCC(=O)N1CCc2ccc(=O)n(Cc3csc(C)n3)c2CC1 | 8.19%
Cn1cc(C(=O)N2CC[C@@H]3[C@@H]2CCN3c2ncc(F)cn2)cn1 | 13.8%
Cc1ccsc1C(=O)N1C[C@@H]2CN(Cc3ccoc3)CCO[C@@H]2C1 | -1.19%
CN1CCN(C2COC3(CCN(Cc4cccs4)CC3)C2)CC1 (stereo unspecified) | -84.5%
CCOc1ncnc2c1CCN(Cc1csc(C)n1)CC2 | -68.1%
CC(=O)N1CCCC1c1nnn2cc(Nc3ccccc3)ccc12 (stereo unspecified) | 12.2%
CC(C)CCN1CCc2[nH]nc(C(=O)N3CCCC3C)c2C1 (stereo unspecified) | 4.32%
O=C(CCc1ccccc1)NC1CCC2(CCC(=O)N2)CC1 (stereo unspecified) | 1.35%
CCN1C[C@@H]2C[C@H](C(=O)Nc3ccccc3)[C@H](C1)O2 | -76.4%
